Measurements reported in ChEMBL document CHEMBL2346548, “Design, synthesis, and structure-activity relationship studies of tryptanthrins as antitubercular agents” (J Nat Prod, 2013).
Values after ≈ are worked out from the molar mass of the structure shown.

Legend:
[1] = Elimination half life in Sprague-Dawley rat at 5 mg/kg, iv; assay type: ADME, organism-based; design: dose 5 mg/kg, route intravenous; conditions: in vivo, read-out: beta t1/2 (converted)
How it was run: (§1)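 Male Sprague-Dawley rats (n = 3), single 5 mg/kg iv dose as solution in PEG300/DMSO 50:50; plasma sampled 0.083–24 h, LC-MS bioanalysis; noncompartmental analysis, means.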

[2] = Cmax in Sprague-Dawley rat at 20 mg/kg, po; assay type: ADME, organism-based; design: dose 20 mg/kg, route oral; conditions: in vivo
[3] = tested on: Mycobacterium tuberculosis; test: Antitubercular activity against non-replicating Mycobacterium tuberculosis H37Rv incubated for 10 days by LORA method; assay type: functional; conditions: 240 h
How it was run: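 H37Rv carrying pFCA-luxAB was adapted to low oxygen by gradual self-depletion in a sealed, slowly stirred flask. It was then exposed to compounds for 10 days under anaerobic conditions. Cultures recovered for 28 h in ambient oxygen before n-decanal substrate was added and luminescence read. MIC was the lowest concentration giving a 90% reduction in luminescence versus untreated controls.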

[4] = Volume of distribution in Sprague-Dawley rat at 5 mg/kg, iv; assay type: ADME, organism-based; design: dose 5 mg/kg, route intravenous; conditions: in vivo; how it was run: as §1
[5] = Aqueous solubility in PBS buffer at pH 7.4 by HPLC method; assay type: physicochemical; conditions: PBS buffer, read-out: solubility
How it was run: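 Compound at 200 μM final in 2% DMSO in PBS pH 7.4, shaken 24 h at room temperature; quantified by HPLC with photodiode array detection at 230 nm; duplicate, mean reported.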

[6] = Permeability across apical to basolateral side in human Caco2 cells incubated for 1 hr at 37 degC by HPLC-MS/MS method; assay type: ADME, cell-based; conditions: Caco-2
How it was run: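 TC7 (Caco-2 subclone) monolayer; 10 μM compound in 1% DMSO in HBSS-MES pH 6.5 on apical donor side, basolateral receiver pH 7.4; shaken 1 h at 37 °C; receiver sampled, HPLC-MS/MS; duplicate means.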

[7] = Protein binding in human plasma at 10 uM incubated for 8 hrs at 37 degC by equilibrium dialysis method; assay type: ADME, cell-free; conditions: read-out: PPB (converted)
How it was run: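 Equilibrium dialysis: 10 μM compound in 1% DMSO in human plasma vs 0.05 M phosphate buffer pH 7.5 across 12–14 K cutoff membrane, at least 8 h at 37 °C; HPLC-photodiode detection at 230 nm; duplicate means.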

[8] = Metabolic stability in human liver microsomes assessed as parent compound remaining at 1 uM incubated for 1 hr by HPLC-MS/MS method; assay type: ADME, Microsome; conditions: read-out: Stability
How it was run: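 Pooled mixed-gender human liver microsomes (0.3 mg/mL protein), 1 μM compound with NADP-regenerating system in phosphate buffer pH 7.4, 1 h at 37 °C; parent measured at start and end by HPLC-MS/MS; duplicate means.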

[9] = AUC (0 to infinity) in Sprague-Dawley rat at 20 mg/kg, po; assay type: ADME, organism-based; design: time infinity, dose 20 mg/kg, route oral; conditions: plasma
[10] = tested on: Mycobacterium tuberculosis; test: Antitubercular activity against Mycobacterium tuberculosis H37Rv incubated at 37 degC for 7 days by microplate alamar blue assay; assay type: functional; conditions: Mycobacterium tuberculosis, H37Rv, 168 h
How it was run: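 Mtb H37Rv was grown in 7H9 broth with glycerol, Casitone, 10% OADC and 0.05% Tween 80 to OD600 0.4. Compounds were 2-fold serially diluted from DMSO stocks in 7H9, and wells were inoculated at 2 × 10⁵ CFU/mL. After 7 days at 37 °C, Alamar Blue was added and read after a further 24 h. MIC was the lowest concentration preventing the blue-to-pink change.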

[11] = Tmax in C57BL/6 mouse at 40 mg/kg, po; assay type: ADME, organism-based; design: dose 40 mg/kg, route oral; conditions: in vivo
How it was run: (§2)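 Female C57BL/6 mice, single 40 mg/kg oral gavage; three mice per time point; plasma at 30 min to 24 h, LC-MS; noncompartmental parameters reported as means.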

[12] = Tmax in Sprague-Dawley rat at 20 mg/kg, po; assay type: ADME, organism-based; design: dose 20 mg/kg, route oral; conditions: in vivo
[13] = Clearance in Sprague-Dawley rat at 5 mg/kg, iv; assay type: ADME, organism-based; design: dose 5 mg/kg, route intravenous; conditions: in vivo; how it was run: as §1
[14] = Solubility in simulated intestinal fluid at pH 7.6 by HPLC method; assay type: physicochemical
How it was run: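 Simulated intestinal fluid medium; each analogue 200 μM final in 2% DMSO, shaken 24 h at room temperature, then HPLC with photodiode array read at 230 nm; duplicate, means given.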

[15] = AUC (0 to infinity) in C57BL/6 mouse at 40 mg/kg, po; assay type: ADME, organism-based; design: dose 40 mg/kg, route oral, time infinity; conditions: plasma
[16] = tested on: Mycobacterium tuberculosis; test: Antitubercular activity against Mycobacterium tuberculosis H37Rv incubated at 37 degC for 14 days in presence of 40% human serum by microplate alamar blue assay; assay type: functional; conditions: 336 h
How it was run: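 This is the MABA run in 7H9 broth containing 40% human serum. Compounds were 2-fold serially diluted, and wells were inoculated with H37Rv at 2 × 10⁵ CFU/mL. Incubation was at 37 °C for 14 days, then Alamar Blue was added. MIC was the lowest concentration preventing the blue-to-pink colour change.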

[17] = Solubility in simulated gastric fluid at pH 1.5 by HPLC method; assay type: physicochemical
How it was run: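 Compound at 200 μM final in 2% DMSO in simulated gastric fluid, shaken 24 h at room temperature; HPLC-photodiode array detection at 230 nm; duplicate means.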

[18] = Half life in Sprague-Dawley rat at 20 mg/kg, po; assay type: ADME, organism-based; design: dose 20 mg/kg, route oral; conditions: in vivo
[19] = tested on: Vero; test: Cytotoxicity against african green monkey Vero cells; assay type: cell-based, Chlorocebus sabaeus; conditions: Chlorocebus sabaeus, Vero; read-out: IC50
[20] = Permeability across basolateral to apical side in human Caco2 cells incubated for 1 hr at 37 degC by HPLC-MS/MS method; assay type: ADME, cell-based; conditions: Caco-2
[21] = Efflux ratio in human Caco2 cells incubated for 1 hr at 37 degC by HPLC-MS/MS method; assay type: ADME, cell-based; conditions: Caco-2
[22] = Cmax in C57BL/6 mouse at 40 mg/kg, po; assay type: ADME, organism-based; design: dose 40 mg/kg, route oral; conditions: in vivo; how it was run: as §2
[23] = AUC (0 to infinity) in Sprague-Dawley rat at 5 mg/kg, iv; assay type: ADME, organism-based; design: time infinity, dose 5 mg/kg, route intravenous; conditions: plasma
[24] = Oral bioavailability in Sprague-Dawley rat at 20 mg/kg; assay type: ADME, organism-based; conditions: in vivo
[25] = tested on: Salmonella typhimurium; test: Toxicity in Salmonella typhimurium TA100 assessed as compound level per well causing cytotoxicity at 0.25 to 240 ug/well in absence of rat liver S9 fraction; assay type: organism-based; conditions: salmonella enterica subsp. enterica serovar typhimurium
How it was run: (§3)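 MicroAmes: strains preincubated with or without Aroclor-induced rat liver S9, duplicate wells, six concentrations 0.25–250 μg equivalents/well; DMSO vehicle, 4-nitroquinoline-N-oxide (−S9) and 2-aminoanthracene (+S9) positive controls; revertant colonies counted; cytotoxicity noted as reduced revertants or background lawn; precipitation recorded.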

[26] = tested on: Mycobacterium tuberculosis; test: Antitubercular activity against Mycobacterium tuberculosis Erdman ATCC 35801 infected in C57BL/6 mouse assessed as viable bacterial load in spleen at 200 mg/kg twice daily through gavage 5 days per week for 4 weeks starting on 10th day post-infection (reference value: 4.79 +/- 0.21 log10CFU/spleen); assay type: functional
[27] = tested on: Salmonella typhimurium; test: Toxicity in Salmonella typhimurium TA100 assessed as compound level per well causing cytotoxicity at 0.25 to 240 ug/well in presence of rat liver S9 fraction; assay type: organism-based; conditions: salmonella enterica subsp. enterica serovar typhimurium; how it was run: as §3
[28] = tested on: Mycobacterium tuberculosis; test: Antitubercular activity against Mycobacterium tuberculosis Erdman ATCC 35801 infected in C57BL/6 mouse assessed as viable bacterial load in lung at 200 mg/kg/day through gavage 5 days per week for 4 weeks starting on 10th day post-infection (reference value: 6.49 +/- 0.10 log10CFU/lung); assay type: functional
[29] = tested on: Mycobacterium tuberculosis; test: Antitubercular activity against Mycobacterium tuberculosis Erdman ATCC 35801 infected in C57BL/6 mouse assessed as viable bacterial load in spleen at 200 mg/kg/day through gavage 5 days per week for 4 weeks starting on 10th day post-infection (reference value: 4.79 +/- 0.21 log10CFU/spleen); assay type: functional
[30] = Cmax in C57BL/6 mouse at 40 mg/kg, po formulated in 30% HP-beta-CD; assay type: ADME, organism-based; design: dose 40 mg/kg, route oral; conditions: in vivo; how it was run: as §2
[31] = tested on: Salmonella typhimurium; test: Mutagenicity in Salmonella typhimurium TA98 assessed as mean revertant colonies at 0.25 to 240 ug/well in absence of rat liver S9 fraction; assay type: toxicity, organism-based; conditions: salmonella enterica subsp. enterica serovar typhimurium; how it was run: as §3
[32] = Tmax in C57BL/6 mouse at 40 mg/kg, po formulated in 30% HP-beta-CD; assay type: ADME, organism-based; design: dose 40 mg/kg, route oral; conditions: in vivo; how it was run: as §2
[33] = tested on: Salmonella typhimurium; test: Mutagenicity in Salmonella typhimurium TA98 assessed as mean revertant colonies at 0.25 to 240 ug/well in presence of rat liver S9 fraction; assay type: toxicity, organism-based; conditions: salmonella enterica subsp. enterica serovar typhimurium; how it was run: as §3
[34] = Cmax in C57BL/6 mouse at 40 mg/kg, po formulated in 0.5% methylcellulose; assay type: ADME, organism-based; design: dose 40 mg/kg, route oral; conditions: in vivo; how it was run: as §2
[35] = Tmax in C57BL/6 mouse at 40 mg/kg, po formulated in 0.5% methylcellulose; assay type: ADME, organism-based; design: dose 40 mg/kg, route oral; conditions: in vivo; how it was run: as §2
[36] = tested on: Mycobacterium tuberculosis; test: Antitubercular activity against Mycobacterium tuberculosis Erdman ATCC 35801 infected in C57BL/6 mouse assessed as viable bacterial load in lung at 200 mg/kg twice daily through gavage 5 days per week for 4 weeks starting on 10th day post-infection (reference value: 6.49 +/- 0.10 log10CFU/lung); assay type: functional
[37] = AUC (0 to infinity) in C57BL/6 mouse at 40 mg/kg, po formulated in 30% HP-beta-CD; assay type: ADME, organism-based; design: time infinity, dose 40 mg/kg, route oral; conditions: plasma
[38] = tested on: Salmonella typhimurium; test: Mutagenicity in Salmonella typhimurium TA100 assessed as mean revertant colonies at 0.25 to 240 ug/well in absence of rat liver S9 fraction; assay type: toxicity, organism-based; conditions: salmonella enterica subsp. enterica serovar typhimurium; how it was run: as §3
[39] = Half life in C57BL/6 mouse at 40 mg/kg, po formulated in 0.5% methylcellulose; assay type: ADME, organism-based; design: dose 40 mg/kg, route oral; conditions: in vivo; how it was run: as §2
[40] = AUC (0 to infinity) in C57BL/6 mouse at 40 mg/kg, po formulated in 0.5% methylcellulose; assay type: ADME, organism-based; design: dose 40 mg/kg, route oral, time infinity; conditions: in vivo
[41] = tested on: Salmonella typhimurium; test: Mutagenicity in Salmonella typhimurium TA100 assessed as mean revertant colonies at 0.25 to 240 ug/well in presence of rat liver S9 fraction; assay type: toxicity, organism-based; conditions: salmonella enterica subsp. enterica serovar typhimurium; how it was run: as §3

Compound	half-life [1] [h]	Cmax [2] [ng/mL]	MIC90 [3] [µg/mL]	Vd [4] [L/kg]	solubility [5] [µM]	Papp A→B at 1 h [6] [×10⁻⁶ cm/s]	fraction unbound at 8 h, 10 µM [7]	remaining at 1 h, 1 µM [8] [%]	AUC(0-inf) [9] [ng·h/mL]	MIC [10] [µg/mL]	Tmax [12] [h]	clearance [13] [mL/min/kg]	solubility [14] [µM]	MIC [16] [µg/mL]	solubility [17] [µM]	half-life [18] [h]	IC50 [19] [µg/mL]	Papp B→A at 1 h [20] [×10⁻⁶ cm/s]	efflux ratio at 1 h [21]	AUC(0-inf) [23] [ng·h/mL]	further results
O=C1c2cc(C(=O)N3CCCCC3)ccc2-n2c1nc1ccccc1c2=O	0.88	30	> 10	6.21	16.3 (≈ 5.86 µg/mL)	59.9	0.011	105	140	0.25 (≈ 0.696 µM)	1	81	27.5 (≈ 9.88 µg/mL)	2	10.2 (≈ 3.67 µg/mL)	7.34	> 10	26	> 1	1070	Tmax [11]: 2 h; AUC(0-inf) [15]: 1300 ng·h/mL; Cmax [22]: 112 ng/mL; bioavailability [24]: 3.16%
O=C1c2ccccc2-n2c1nc1c(c2=O)CCCC1	3.98	2030	10.5 (≈ 41.6 µM)	1.62	54.9 (≈ 13.8 µg/mL)	85.4	0.043	18	19900	0.5 (≈ 1.98 µM)	4.67	5.67	73.4 (≈ 18.5 µg/mL)	1	53 (≈ 13.4 µg/mL)	6.29	8.7 (≈ 34.5 µM)	52.4	> 1	16500	Activity [25]: >= 25 ug; log10cfu [26]: 4.89; Activity [27]: >= 25 ug; log10cfu [28]: 6.5; log10cfu [29]: 4.88; Cmax [30]: 2260 ng/mL; Activity [31]: Non-toxic; Tmax [32]: 0.5 h; Activity [33]: Non-toxic; Cmax [34]: 1930 ng/mL; Tmax [35]: 1.5 h; log10cfu [36]: 6.6; AUC(0-inf) [37]: 2570 ng·h/mL; Activity [38]: Non-toxic; half-life [39]: 4.99 h; AUC(0-inf) [40]: 5280 ng·h/mL; Activity [41]: Non-toxic; bioavailability [24]: 30.1%
